Test system: Fibroblast
Test: Multiplex assay against human fibroblast
Type: toxicity, cell-based
In short: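 Tubulin, mitochondrial-mass and membrane-permeability phenotypes are per cents of healthy-nucleus cells. Cells were gated by CellPathfinder machine learning into Hoechst high-intensity objects or normal cells, normal cells into healthy, pyknosed or fragmented nuclei, and pyknosed cells into mitotic or apoptotic. Before that, live cells stained at seeding with Hoechst33342, BioTracker Green Microtubule Cytoskeleton Dye, MitoTracker Red and Annexin V Alexa Fluor 680 were imaged on a CQ1 microscope at 37°C and 5% CO2 after compound addition.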

[1] = 12 h, 1 µM, compound concentration 1 uM, replicate 1
[2] = 12 h, 1 µM, compound concentration 1 uM, replicate 2
[3] = 12 h, 10 µM, compound concentration 10 uM, replicate 1
[4] = 12 h, 10 µM, compound concentration 10 uM, replicate 2
[5] = 24 h, 1 µM, compound concentration 1 uM, replicate 1
[6] = 24 h, 1 µM, compound concentration 1 uM, replicate 2
[7] = 24 h, 10 µM, compound concentration 10 uM, replicate 1
[8] = 24 h, 10 µM, compound concentration 10 uM, replicate 2
[9] = 48 h, 1 µM, compound concentration 1 uM, replicate 1
[10] = 48 h, 1 µM, compound concentration 1 uM, replicate 2
[11] = 48 h, 10 µM, compound concentration 10 uM, replicate 1
[12] = 48 h, 10 µM, compound concentration 10 uM, replicate 2

SMILES: Cc1cnc(-c2cc(N3CCN(C(=O)CCS(C)(=O)=O)CC3)ncc2Cl)c(C)c1
- Population Apoptotic (%) [1]: 36%
- Population Fragmented Nuclei (%) [1]: 9%
- Population Healthy Nuclei (%) [1]: 71%
- Population Hoechst High Intensity Objects (%) [1]: 1%
- Population Membrane Permeable-Phenotype (%) [1]: 0%
- Population Mitochondria Different-Phenotype (%) [1]: 7%
- Population Mitotic Cells (%) [1]: 63%
- Population Normal (%) [1]: 98%
- Population Pyknosed Nuclei (%) [1]: 19%
- Population Tubulin-Different-Phenotype (%) [1]: 20%
- Total Cell Count [1]: 99
- Population Apoptotic (%) [2]: 31%
- Population Fragmented Nuclei (%) [2]: 22%
- Population Healthy Nuclei (%) [2]: 36%
- Population Hoechst High Intensity Objects (%) [2]: 9%
- Population Membrane Permeable-Phenotype (%) [2]: 7%
- Population Mitochondria Different-Phenotype (%) [2]: 10%
- Population Mitotic Cells (%) [2]: 68%
- Population Normal (%) [2]: 90%
- Population Pyknosed Nuclei (%) [2]: 41%
- Population Tubulin-Different-Phenotype (%) [2]: 50%
- Total Cell Count [2]: 85
- Population Apoptotic (%) [3]: 40%
- Population Fragmented Nuclei (%) [3]: 13%
- Population Healthy Nuclei (%) [3]: 71%
- Population Hoechst High Intensity Objects (%) [3]: 4%
- Population Membrane Permeable-Phenotype (%) [3]: 1%
- Population Mitochondria Different-Phenotype (%) [3]: 2%
- Population Mitotic Cells (%) [3]: 60%
- Population Normal (%) [3]: 95%
- Population Pyknosed Nuclei (%) [3]: 14%
- Population Tubulin-Different-Phenotype (%) [3]: 24%
- Total Cell Count [3]: 142
- Population Apoptotic (%) [4]: 26%
- Population Fragmented Nuclei (%) [4]: 21%
- Population Healthy Nuclei (%) [4]: 63%
- Population Hoechst High Intensity Objects (%) [4]: 1%
- Population Mitotic Cells (%) [4]: 73%
- Population Normal (%) [4]: 98%
- Population Pyknosed Nuclei (%) [4]: 15%
- Population Tubulin-Different-Phenotype (%) [4]: 37%
- Total Cell Count [4]: 121
- Population Apoptotic (%) [5]: 54%
- Population Fragmented Nuclei (%) [5]: 10%
- Population Healthy Nuclei (%) [5]: 76%
- Population Hoechst High Intensity Objects (%) [5]: 6%
- Population Membrane Permeable-Phenotype (%) [5]: 2%
- Population Mitochondria Different-Phenotype (%) [5]: 4%
- Population Mitotic Cells (%) [5]: 45%
- Population Normal (%) [5]: 93%
- Population Pyknosed Nuclei (%) [5]: 12%
- Population Tubulin-Different-Phenotype (%) [5]: 30%
- Total Cell Count [5]: 97
- Population Apoptotic (%) [6]: 47%
- Population Fragmented Nuclei (%) [6]: 35%
- Population Healthy Nuclei (%) [6]: 38%
- Population Hoechst High Intensity Objects (%) [6]: 10%
- Population Membrane Permeable-Phenotype (%) [6]: 3%
- Population Mitochondria Different-Phenotype (%) [6]: 0%
- Population Mitotic Cells (%) [6]: 52%
- Population Normal (%) [6]: 89%
- Population Pyknosed Nuclei (%) [6]: 25%
- Population Tubulin-Different-Phenotype (%) [6]: 61%
- Total Cell Count [6]: 91
- Population Apoptotic (%) [7]: 46%
- Population Fragmented Nuclei (%) [7]: 10%
- Population Healthy Nuclei (%) [7]: 79%
- Population Hoechst High Intensity Objects (%) [7]: 0%
- Population Membrane Permeable-Phenotype (%) [7]: 2%
- Population Mitochondria Different-Phenotype (%) [7]: 6%
- Population Mitotic Cells (%) [7]: 53%
- Population Normal (%) [7]: 99%
- Population Pyknosed Nuclei (%) [7]: 9%
- Population Tubulin-Different-Phenotype (%) [7]: 28%
- Total Cell Count [7]: 135
- Population Apoptotic (%) [8]: 42%
- Population Fragmented Nuclei (%) [8]: 19%
- Population Healthy Nuclei (%) [8]: 67%
- Population Hoechst High Intensity Objects (%) [8]: 4%
- Population Mitochondria Different-Phenotype (%) [8]: 9%
- Population Mitotic Cells (%) [8]: 57%
- Population Normal (%) [8]: 95%
- Population Pyknosed Nuclei (%) [8]: 12%
- Population Tubulin-Different-Phenotype (%) [8]: 38%
- Total Cell Count [8]: 116
- Population Apoptotic (%) [9]: 69%
- Population Fragmented Nuclei (%) [9]: 19%
- Population Healthy Nuclei (%) [9]: 58%
- Population Hoechst High Intensity Objects (%) [9]: 2%
- Population Membrane Permeable-Phenotype (%) [9]: 0%
- Population Mitochondria Different-Phenotype (%) [9]: 1%
- Population Mitotic Cells (%) [9]: 30%
- Population Normal (%) [9]: 97%
- Population Pyknosed Nuclei (%) [9]: 21%
- Population Tubulin-Different-Phenotype (%) [9]: 33%
- Total Cell Count [9]: 109
- Population Apoptotic (%) [10]: 36%
- Population Fragmented Nuclei (%) [10]: 40%
- Population Healthy Nuclei (%) [10]: 47%
- Population Hoechst High Intensity Objects (%) [10]: 5%
- Population Membrane Permeable-Phenotype (%) [10]: 12%
- Population Mitochondria Different-Phenotype (%) [10]: 9%
- Population Mitotic Cells (%) [10]: 63%
- Population Normal (%) [10]: 94%
- Population Pyknosed Nuclei (%) [10]: 12%
- Population Tubulin-Different-Phenotype (%) [10]: 70%
- Total Cell Count [10]: 92
- Population Apoptotic (%) [11]: 50%
- Population Fragmented Nuclei (%) [11]: 21%
- Population Healthy Nuclei (%) [11]: 69%
- Population Hoechst High Intensity Objects (%) [11]: 2%
- Population Membrane Permeable-Phenotype (%) [11]: 0%
- Population Mitochondria Different-Phenotype (%) [11]: 7%
- Population Mitotic Cells (%) [11]: 50%
- Population Normal (%) [11]: 97%
- Population Pyknosed Nuclei (%) [11]: 8%
- Population Tubulin-Different-Phenotype (%) [11]: 33%
- Total Cell Count [11]: 141
- Population Apoptotic (%) [12]: 75%
- Population Fragmented Nuclei (%) [12]: 29%
- Population Healthy Nuclei (%) [12]: 61%
- Population Hoechst High Intensity Objects (%) [12]: 3%
- Population Membrane Permeable-Phenotype (%) [12]: 2%
- Population Mitochondria Different-Phenotype (%) [12]: 5%
- Population Mitotic Cells (%) [12]: 25%
- Population Normal (%) [12]: 96%
- Population Pyknosed Nuclei (%) [12]: 9%
- Total Cell Count [12]: 131

From ChEMBL document CHEMBL5058577, “EUbOPEN Chemogenomics Library 2 (Multiplex)” (2022)
